Measurements pooled from the literature.
Lines come from different studies, so protocols differ.
Target: Phosphorylase b kinase gamma catalytic chain, liver/testis isoform (PHKG2, Homo sapiens, UniProt P15735)
One construct used (P15735 1-406): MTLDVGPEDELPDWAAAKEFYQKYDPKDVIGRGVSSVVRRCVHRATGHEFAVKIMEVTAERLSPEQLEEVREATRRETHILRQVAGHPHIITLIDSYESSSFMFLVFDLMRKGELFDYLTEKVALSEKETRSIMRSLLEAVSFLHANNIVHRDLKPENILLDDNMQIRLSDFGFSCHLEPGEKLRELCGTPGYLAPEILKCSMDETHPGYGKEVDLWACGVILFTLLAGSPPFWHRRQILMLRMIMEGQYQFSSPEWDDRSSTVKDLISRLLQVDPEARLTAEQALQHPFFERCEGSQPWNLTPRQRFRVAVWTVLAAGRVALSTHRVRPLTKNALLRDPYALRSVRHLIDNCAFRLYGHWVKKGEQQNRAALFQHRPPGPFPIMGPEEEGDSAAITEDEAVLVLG

SMILES	assay	conditions	quantity	value
CC(C)(C)c1cc(C=C(C#N)C#N)cc(Br)c1O	enzyme activity, inhibitor	0.5 µM	remaining activity	106%
Cn1cncc1[C@@](O)(COc1ccc(C#N)cc1-c1ccc(OC(F)(F)F)cc1)c1ccc(C#N)cc1	cell-free assay, competition with immobilised ligand	1 µM	remaining binding	92%
O=c1[nH]c2ccccc2n1C1CCN(Cc2ccc(-c3[nH]c4cc5ncnc5cc4nc3-c3ccccc3)cc2)CC1	cell-free assay	0.5 µM	remaining signal	104%
Cn1cc(-c2cccc(N3CCc4c(sc5c4CC(C)(C)C5)C3=O)c2CO)cc(Nc2ccncn2)c1=O	enzyme activity, inhibitor	1 µM	inhibition	-1%
Cc1nn(C)cc1-c1nc2c(N3CCN(Cc4ccc(Cl)cc4)CC3)c(Cl)cnc2[nH]1	binding, competition with immobilised ligand	1 µM	remaining binding	100%
Nc1ncc(-c2nc(N3CCOCC3)nc(N3CCOCC3)n2)c(C(F)F)n1	binding, competition with immobilised ligand	10 µM	remaining binding	67%
COc1ncccc1-c1cnn2ccc(N3CCN(C(=O)OC(C)C)CC3)nc12	binding, competition with immobilised ligand	1 µM	remaining binding	100%
O=C(NCc1ncc(C(F)(F)F)cc1Cl)c1ccc2c(c1)C1(CCS(=O)(=O)CC1)[C@H](C1CC1)N2S(=O)(=O)c1ccc(F)cc1	cell-free assay, competition with immobilised ligand	1 µM	remaining binding	96%
Cn1cc(-c2cc(F)cc(N3CCn4c(cc5c4CCCC5)C3=O)c2CO)cc(Nc2ccc(N3CCN(C4COC4)CC3)cn2)c1=O	enzyme activity, inhibitor	0.1 µM	inhibition	8%
